Experimental data taken from ChEMBL document CHEMBL1132157 (J Med Chem, 1999).

Assays:
[1] = molecular target: T1, 5-hydroxytryptamine receptor 1B (Homo sapiens, UniProt P28222); assay: Binding affinity at cloned human 5-hydroxytryptamine 1B receptor stably expressed in CHO cells by [3H]5-HT displacement.; type: cell-based
[2] = molecular target: T2, 5-hydroxytryptamine receptor 1D (Homo sapiens, UniProt P28221); assay: Agonist-induced [35S]- GTPgammaS binding in CHO cells stably transfected with 5-hydroxytryptamine 1D receptor; type: cell-based
T2 sequence (P28221 whole entry): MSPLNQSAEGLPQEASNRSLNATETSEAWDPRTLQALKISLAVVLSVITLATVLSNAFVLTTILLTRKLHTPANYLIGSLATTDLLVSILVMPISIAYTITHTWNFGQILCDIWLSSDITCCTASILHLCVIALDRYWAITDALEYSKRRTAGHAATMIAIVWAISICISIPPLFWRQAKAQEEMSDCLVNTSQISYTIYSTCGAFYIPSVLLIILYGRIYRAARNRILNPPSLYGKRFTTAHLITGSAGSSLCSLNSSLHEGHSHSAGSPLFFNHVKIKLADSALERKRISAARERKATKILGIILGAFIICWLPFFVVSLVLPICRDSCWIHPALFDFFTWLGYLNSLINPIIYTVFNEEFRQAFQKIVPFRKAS
In short: (§1)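 Membranes from thawed CHO cells with human 5-HT1D, prepared in ice-cold 20 mM Hepes/EDTA at pH 7.4, spun at 40000g. Assay buffer: 100 mM NaCl, 10 mM MgCl2, 0.1% ascorbate, 10 μM pargyline. GDP 100 μM plus drug, 20 min at 30 °C, then ice 15 min. Then 100 pM [35S]GTPγS, 30 min at 30 °C, filtration. Emax is taken as % of maximal 5-HT response; duplicates, 2–5 occasions.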

[3] = molecular target: T2, 5-hydroxytryptamine receptor 1D; assay: Binding affinity at human cloned 5-hydroxytryptamine 1D receptor stably expressed in CHO cells by [3H]5-HT displacement.; type: cell-based
In short: (§2)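 Membranes from thawed CHO cells with human 5-HT1B or 5-HT1D, washed in 50 mM Tris-HCl pH 7.7, preincubated 10 min at 37 °C to remove endogenous 5-HT. Buffer holds 0.1% ascorbate, 10 μM pargyline and 4 mM CaCl2. Uses 2.0 nM [3H]5-HT, 30 min at 37 °C; 10 μM 5-HT defines nonspecific binding. Filtration; IC50 by nonlinear regression; duplicates, 2–5 occasions.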

[4] = molecular target: T2, 5-hydroxytryptamine receptor 1D; assay: Maximum stimulation of [35S]GTP-gamma-S, binding in CHO cells expressing human 5-HT-1d relative to 5-HT; type: functional, cell-based; in short: as §1
[5] = Ratio of IC50 for human 5-HT1B to human 5-HT1D receptors
[6] = molecular target: T1, 5-hydroxytryptamine receptor 1B; assay: Displacement of [3H]5-HT binding to cloned 5-hydroxytryptamine 1B receptor stably expressed in CHO cells; type: cell-based; in short: as §2
[7] = molecular target: T2, 5-hydroxytryptamine receptor 1D; assay: Displacement of [3H]5-HT binding to cloned human 5-hydroxytryptamine 1D receptor stably expressed in CHO cells; type: cell-based; in short: as §2

T1 sequence (P28222 whole entry): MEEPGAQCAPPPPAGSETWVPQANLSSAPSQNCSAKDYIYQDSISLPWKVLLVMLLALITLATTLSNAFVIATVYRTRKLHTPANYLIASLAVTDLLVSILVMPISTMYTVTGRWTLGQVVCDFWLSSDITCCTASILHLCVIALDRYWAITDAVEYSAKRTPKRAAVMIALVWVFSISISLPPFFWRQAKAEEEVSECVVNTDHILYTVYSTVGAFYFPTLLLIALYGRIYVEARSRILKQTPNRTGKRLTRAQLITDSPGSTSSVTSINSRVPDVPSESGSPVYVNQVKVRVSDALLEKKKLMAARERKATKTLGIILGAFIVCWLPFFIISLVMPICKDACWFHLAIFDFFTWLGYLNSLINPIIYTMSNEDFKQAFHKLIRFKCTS

Structure (SMILES)	IC50 [1] [nM]	EC50 [2] [nM]	IC50 [3] [nM]	Efficacy [4] [%]	Selectivity [5]	IC50 [6] [nM]	IC50 [7] [nM]
C[C@@H](NC1CCN(CCCc2c[nH]c3ccc(-n4cnnc4)cc23)CC1)[C@H](O)c1ccccc1	200	15	11	76	18	–	–
O[C@@H]1Cc2ccccc2[C@H]1NC1CCN(CCCc2c[nH]c3ccc(-n4cnnc4)cc23)CC1	–	13	–	75	32	210	6.6
OCCC(NC1CCN(CCCc2c[nH]c3ccc(-n4cnnc4)cc23)CC1)c1ccccc1 (stereo not given)	150	5.1	5.5	100	27	–	–
c1ccc(C2CCCCN2C2CCN(CCCc3c[nH]c4ccc(-n5cnnc5)cc34)CC2)cc1 (stereo not given)	–	4.7	–	65	220	410	1.9
CC(C)=CCN(C)C1CCN(CCCc2c[nH]c3ccc(-n4cnnc4)cc23)CC1	–	1.8	–	115	82	41	0.5
C[C@@H](NC1CCN(CCCc2c[nH]c3ccc(-n4ccnc4)cc23)CC1)c1ccccc1	–	6.2	–	65	26	110	4.2
C[C@H](Cc1ccccc1)NC1CCN(CCCc2c[nH]c3ccc(-n4cnnc4)cc23)CC1	170	6.8	5.5	71	31	–	–
OC[C@H](Cc1ccccc1)NC1CCN(CCCc2c[nH]c3ccc(-n4cnnc4)cc23)CC1	140	3.6	2.1	76	67	–	–
OC[C@H](NC1CCN(CCCc2c[nH]c3ccc(-n4cncn4)cc23)CC1)c1ccccc1	–	7.4	–	77	98	400	4.1
CS(=O)(=O)NC[C@H](NC1CCN(CCCc2c[nH]c3ccc(-n4cnnc4)cc23)CC1)c1ccccc1	78	–	15	–	5.2	–	–
CC(=O)Nc1ccc([C@@H](C)NC2CCN(CCCc3c[nH]c4ccc(-n5cnnc5)cc34)CC2)cc1	350	–	29	–	12	–	–
OC[C@@H](Cc1ccccc1)NC1CCN(CCCc2c[nH]c3ccc(-n4cnnc4)cc23)CC1	100	14	8.3	74	12	–	–
CC(NC1CCN(CCCc2c[nH]c3ccc(-n4cnnc4)cc23)CC1)c1ccc(F)cc1 (stereo not given)	230	0.5	1.9	99	120	–	–
CC(CO)(NC1CCN(CCCc2c[nH]c3ccc(-n4cnnc4)cc23)CC1)c1ccccc1 (stereo not given)	98	3.4	5.2	59	19	–	–
C[C@@H](NC1CCN(CCCc2c[nH]c3ccc(-n4cncn4)cc23)CC1)c1ccccc1	–	18	–	69	23	420	18
c1ccc2c(c1)CCC2NCC1CCN(CCCc2c[nH]c3ccc(-n4cnnc4)cc23)CC1 (stereo not given)	–	1.3	–	78	23	25	1.1
CN(C1CCN(CCCc2c[nH]c3ccc(-n4cnnc4)cc23)CC1)[C@H](CO)c1ccccc1	71	–	4.3	–	17	–	–
CN(C1CCN(CCCc2c[nH]c3ccc(-n4cnnc4)cc23)CC1)[C@@H](CO)c1ccccc1	210	10	4.5	82	47	–	–

Structure (SMILES)	IC50 [1] [nM]	EC50 [2] [nM]	IC50 [3] [nM]	Efficacy [4] [%]	Selectivity [5]	IC50 [6] [nM]	IC50 [7] [nM]
CC#CCN(C)C1CCN(CCCc2c[nH]c3ccc(-n4cnnc4)cc23)CC1	81	–	9.8	–	8.3	–	–
c1ccc(CNC2CCN(CCCc3c[nH]c4ccc(-n5cnnc5)cc34)CC2)cc1	–	7.6	–	76	26	120	4.6
Oc1nc2ccccc2n1C1CCN(CCCc2c[nH]c3ccc(-n4cnnc4)cc23)CC1	–	2.2	–	72	62	74	1.2
CN(Cc1ccsc1)C1CCN(CCCc2c[nH]c3ccc(-n4cnnc4)cc23)CC1	–	4.2	–	93	23	35	1.5
OC[C@@H](NC1CCN(CCCc2c[nH]c3ccc(-n4cnnc4)cc23)CC1)c1ccccc1	160	2.6	3.5	67	46	–	–
COC[C@H](NC1CCN(CCCc2c[nH]c3ccc(Cn4cncn4)cc23)CC1)c1ccc(F)cc1	–	8.9	–	89	240	1200	5
C[C@H](NC1CCN(CCCc2c[nH]c3ccc(-n4cnnc4)cc23)CC1)c1ccccc1	95	12	0.6	76	160	–	–
C[C@@H](NC1CCN(CCCc2c[nH]c3ccc(-n4cnnc4)cc23)CC1)C(=O)Nc1ccccc1	85	15	7.6	61	11	–	–
CC(=O)Nc1ccc([C@H](C)NCC2CCN(CCCc3c[nH]c4ccc(-n5cnnc5)cc34)CC2)cc1	–	3	–	99	16	9.3	0.6
COC[C@H](NC1CCN(CCCc2c[nH]c3ccc(-n4cnnc4)cc23)CC1)c1ccccc1	210	0.9	3	93	70	–	–
OC[C@H](NC1CCN(CCCc2c[nH]c3ccc(-n4ccnc4)cc23)CC1)c1ccccc1	–	0.8	–	74	140	100	0.7
c1cc(CNC2CCN(CCCc3c[nH]c4ccc(-n5cnnc5)cc34)CC2)ccn1	–	13	–	80	5.8	140	24
O=S(=O)(NCC1CCN(CCCc2c[nH]c3ccc(-n4cnnc4)cc23)CC1)c1ccccc1	–	12	–	73	10	60	6.2
C[C@@H](NC1CCN(CCCc2c[nH]c3ccc(-n4cnnc4)cc23)CC1)[C@@H](O)c1ccccc1	210	–	12	–	18	–	–
c1cc(CNC2CCN(CCCc3c[nH]c4ccc(-n5cnnc5)cc34)CC2)co1	–	7.1	–	65	17	78	4.5
OC[C@H](NC1CCN(CCCc2c[nH]c3ccc(Cn4cncn4)cc23)CC1)c1ccccc1	–	32	–	76	57	1300	23
CN(Cc1cccs1)C1CCN(CCCc2c[nH]c3ccc(-n4cnnc4)cc23)CC1	–	3.5	–	81	33	140	4.3
NC(=O)OC[C@H](NC1CCN(CCCc2c[nH]c3ccc(-n4cnnc4)cc23)CC1)c1ccccc1	120	9.3	4.7	73	26	–	–
